These results are taken from ChEMBL document CHEMBL1147085, “Metabolism and pharmacokinetics of a novel Src kinase inhibitor TG100435 ([7-(2,6-dichloro-phenyl)-5-methyl-benzo[1,2,4]triazin-3-yl]-[4-(2-pyrrolidin-1-yl-ethoxy)-phenyl]-amine) and its active N-oxide metabolite TG100855 …” (Drug Metab Dispos, 2007).

Data set [1] relates to Rattus norvegicus. The experiment in a line: AUC (0 to infinity) in Sprague-Dawley rat assessed as AUC of ([7-(2,6-Dichloro-phenyl)-5-methyl-benzo[1,2,4]triazin-3-yl]-[4-(2-pyrrolidin-1-yl-ethoxy)-phenyl]-amine) at 5 mg/kg, iv. In kind it is ADME, organism-based, Plasma. On the set-up: time infinity, dose 5 mg/kg, route intravenous. The settings on record: in vivo.
Data set [2] has as its system Rattus norvegicus. In words: Bioavailability in Sprague-Dawley rat assessed as bioavailability of ([7-(2,6-Dichloro-phenyl)-5-methyl-benzo[1,2,4]triazin-3-yl]-[4-(2-pyrrolidin-1-yl-ethoxy)-phenyl]-amine) at 25 mg/kg, po. Conditions: in vivo.
Data set [3] has as its system Rattus norvegicus. The experiment in a line: Tmax in Sprague-Dawley rat assessed as Tmax of ([7-(2,6-Dichloro-phenyl)-5-methyl-benzo[1,2,4]triazin-3-yl]-[4-(2-pyrrolidin-1-yl-ethoxy)-phenyl]-amine) at 25 mg/kg, po. Conditions: in vivo.
Data set [4] relates to Mus musculus. The experiment in a line: AUC (0 to infinity) in BALB/c mouse assessed as AUC of ([7-(2,6-Dichloro-phenyl)-5-methyl-benzo[1,2,4]triazin-3-yl]-[4-(2-pyrrolidin-1-yl-ethoxy)-phenyl]-amine) at 5 mg/kg, ip. In kind it is ADME, organism-based, Plasma. Also noted: time infinity, dose 5 mg/kg, route intraperitoneal. The settings on record: in vivo. The method, boiled down:
(§1)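 Male BALB/c mice (~25 g); fasted overnight for single p.o. dosing, not fasted for i.v. or i.p. dosing. Composite blood sampling, n=3 per time point: 5, 15, 30 min, 1, 3, 6, 24, 48 hr after i.v. dose; 0.5, 1, 3, 5, 8, 24, 30, 48 hr after p.o. or i.p. dose. Heparinized plasma, both parent and N-oxide measured by LC/MS/MS (MRM 494.2/98.1 and 510.2/98.1); non-compartmental analysis, AUC by linear trapezoidal rule.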

In data set [5] the test system is Mus musculus. In words: Bioavailability in BALB/c mouse assessed as bioavailability of ([7-(2,6-Dichloro-phenyl)-5-methyl-benzo[1,2,4]triazin-3-yl]-[4-(2-pyrrolidin-1-yl-ethoxy)-phenyl]-amine) at 25 mg/kg, po. The settings on record: in vivo.
Data set [6] can be described thus: Clearance in BALB/c mouse at 5 mg/kg, iv. Conditions: in vivo. Also noted: dose 5 mg/kg, route intravenous. In kind it is ADME, organism-based. The method, boiled down:
as §1

A short description of data set [7]: Bioavailability in Sprague-Dawley rat at 25 mg/kg, po. Conditions: in vivo. It counts as ADME, organism-based.
Data set [8] is described as follows: Clearance in BALB/c mouse at 5 mg/kg, ip. It counts as ADME, organism-based. On the set-up: dose 5 mg/kg, route intraperitoneal. The settings on record: in vivo. In a few lines: as §1
Data set [9] can be described thus: Drug level in BALB/c mouse plasma at 5 mg/kg, iv. It counts as ADME, organism-based. Also noted: dose 5 mg/kg, route intravenous. The method, boiled down: as §1
Data set [10] can be described thus: AUC (0 to infinity) in Sprague-Dawley rat at 5 mg/kg, iv. The settings on record: plasma. Also noted: time infinity, dose 5 mg/kg, route intravenous. In kind it is ADME, organism-based.
The test system of data set [11] is Rattus norvegicus. The experiment in a line: AUC (0 to infinity) in Sprague-Dawley rat assessed as AUC of ([7-(2,6-Dichloro-phenyl)-5-methyl-benzo[1,2,4]triazin-3-yl]-[4-(2-pyrrolidin-1-yl-ethoxy)-phenyl]-amine) at 25 mg/kg, po. The settings on record: in vivo.
For data set [12], the system named is Mus musculus. The experiment in a line: Maximal plasma concentration of TG100435 in BALB/C mice after 25 mg/kg oral dose of TG100855. It counts as ADME, organism-based. On the set-up: dose 25 mg/kg, route oral. The settings on record: in vivo. The method, boiled down: as §1
The subject of data set [13] is Mus musculus. In words: AUC (0 to last) in BALB/c mouse assessed as AUC of ([7-(2,6-Dichloro-phenyl)-5-methyl-benzo[1,2,4]triazin-3-yl]-[4-(2-pyrrolidin-1-yl-ethoxy)-phenyl]-amine) at 25 mg/kg, po. Conditions: in vivo.
The subject of data set [14] is Mus musculus. The experiment in a line: Tmax in BALB/c mouse assessed as Tmax of ([7-(2,6-Dichloro-phenyl)-5-methyl-benzo[1,2,4]triazin-3-yl]-[4-(2-pyrrolidin-1-yl-ethoxy)-phenyl]-amine) at 25 mg/kg, po. Conditions: in vivo.
In data set [15] the target is Tyrosine-protein kinase Lck (Homo sapiens, UniProt P06239). In words: Inhibition of Lck by luminescence based kinase assay.
Data set [16] can be described thus: AUC (0 to infinity) in BALB/c mouse at 25 mg/kg, po. Conditions: plasma. On the set-up: time infinity, dose 25 mg/kg, route oral. It counts as ADME, organism-based. The method, boiled down:
as §1

Data set [17] in a line: Tmax in BALB/c mouse at 25 mg/kg, po. It counts as ADME, organism-based. Also noted: dose 25 mg/kg, route oral. Conditions: in vivo.
Data set [18] relates to Rattus norvegicus. The experiment in a line: AUC (0 to last) in Sprague-Dawley rat assessed as AUC of ([7-(2,6-Dichloro-phenyl)-5-methyl-benzo[1,2,4]triazin-3-yl]-[4-(2-pyrrolidin-1-yl-ethoxy)-phenyl]-amine) at 25 mg/kg, po. Conditions: in vivo.
In data set [19] the test system is Rattus norvegicus. The experiment in a line: Drug level in Sprague-Dawley rat plasma at 5 mg/kg, ip. It counts as ADME, organism-based. Also noted: dose 5 mg/kg, route intraperitoneal. Conditions: in vivo.
A short description of data set [20]: Drug level in Sprague-Dawley rat plasma at 5 mg/kg, iv. In kind it is ADME, organism-based. Also noted: dose 5 mg/kg, route intravenous.
Data set [21] is described as follows: Volume of distribution in Sprague-Dawley rat at 5 mg/kg, iv. Conditions: in vivo. Also noted: dose 5 mg/kg, route intravenous. It counts as ADME, organism-based.
Data set [22] is described as follows: Tmax in Sprague-Dawley rat at 25 mg/kg, po. It counts as ADME, organism-based. Also noted: dose 25 mg/kg, route oral. The settings on record: in vivo.
Data set [23] is described as follows: AUC (0 to last) in BALB/c mouse at 25 mg/kg, po. In kind it is ADME, organism-based. Also noted: time 0 - last, dose 25 mg/kg, route oral. The settings on record: plasma. In a few lines: as §1
Data set [24] concerns Mus musculus. The experiment in a line: AUC (0 to infinity) in BALB/c mouse assessed as AUC of ([7-(2,6-Dichloro-phenyl)-5-methyl-benzo[1,2,4]triazin-3-yl]-[4-(2-pyrrolidin-1-yl-ethoxy)-phenyl]-amine) at 25 mg/kg, po. The settings on record: in vivo.

Sequence of Tyrosine-protein kinase Lck (P06239 whole entry): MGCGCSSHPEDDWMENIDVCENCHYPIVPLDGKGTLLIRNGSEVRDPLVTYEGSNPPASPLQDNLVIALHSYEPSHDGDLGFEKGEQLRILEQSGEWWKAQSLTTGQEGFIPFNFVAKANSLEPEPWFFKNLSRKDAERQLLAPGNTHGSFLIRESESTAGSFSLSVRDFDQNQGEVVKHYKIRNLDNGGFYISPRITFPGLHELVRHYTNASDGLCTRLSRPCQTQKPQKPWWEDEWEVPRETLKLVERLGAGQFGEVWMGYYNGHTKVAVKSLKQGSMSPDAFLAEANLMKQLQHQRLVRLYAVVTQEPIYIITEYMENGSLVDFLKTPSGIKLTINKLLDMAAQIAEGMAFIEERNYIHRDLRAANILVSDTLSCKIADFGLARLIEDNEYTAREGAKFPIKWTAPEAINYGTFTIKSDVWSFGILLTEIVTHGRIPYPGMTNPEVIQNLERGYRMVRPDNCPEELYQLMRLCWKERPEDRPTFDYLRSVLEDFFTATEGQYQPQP

As usually defined, the AUC is concentration integrated over time. A word on the Tmax: it is the time from dosing to the highest level. One may read the clearance as the volume of plasma or blood freed of the substance per unit of time. A high value points to efficient removal. Usually bioavailability stands for dose-corrected exposure relative to a reference, in per cent. Higher therefore signals much systemic uptake. For orientation: CL/F means clearance divided by bioavailability, as obtained after extravascular dosing. One may read the AUC(0-inf) as the area under the concentration-time curve extrapolated to infinity. High values mean high exposure, low ones low exposure. In general, Cmax refers to the maximum level reached in the sampled fluid or tissue. In general, Ki refers to a measure of affinity in units of concentration, obtained from inhibition or displacement. As a reminder, the Vd is the apparent volume that relates the amount in the body to the concentration in plasma or blood. What is called AUC(0-t) is the area under the concentration-time curve up to a stated or last time point. The low end stands for low exposure, the high end for high exposure. With `Cc1cc(-c2c(Cl)cccc2Cl)cc2nnc(Nc3ccc(OCC[N+]4([O-])CCCC4)cc3)nc12`, the exposure (AUC) with Rattus norvegicus [1] turned out to be 539 ng·h/mL; in the data set with Mus musculus [4] it was 1400 ng·h/mL; in the data set with Rattus norvegicus [11], 906 ng·h/mL; with Mus musculus [13], 1740 ng·h/mL; in the data set on Rattus norvegicus [18], 881 ng·h/mL; in the data set on Mus musculus [24], 1760 ng·h/mL. For the same compound, the F is listed as 3.1% with Rattus norvegicus [2] and 6.8% in the data set on Mus musculus [5]. Further, the time to peak (Tmax) in the data set with Rattus norvegicus [3] was found to be 4 h; with Mus musculus [14], 7 h; in [17], 1 h; in data set [22], 3.5 h. The clearance in data set [6] is 15.6 mL/min/kg. In data set [7], this compound gave a bioavailability of 1.6%. In addition, the apparent clearance (CL/F) in data set [8] amounted to 11.6 mL/min/kg. Besides, the C0 in data set [9] was found to be 9030 ng/mL; in the data set on Rattus norvegicus [19], 1080 ng/mL; in [20], 12200 ng/mL. In addition, the total exposure AUC(0-inf) in data set [10] turned out to be 6050 ng·h/mL; in [16] it was 939 ng·h/mL. In the data set on Mus musculus [12], this compound showed a Cmax of 113 ng/mL. The same compound displayed a Ki in [15] of 0.0117 µM. In data set [21], this compound registered a volume of distribution (Vd) of 1.9 L/kg. For the same compound, in [23], the AUC(0-t) was 912 ng·h/mL.
